How the values were obtained:
[1] = melting temperature; fluorescence melt of hairpins on a sequencing array, two-state fit, raised by 9.35 °C to match UV melts; conditions: sodium 0.088 M
How it was run: (§1)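 In 50 mM Na-HEPES pH 8.0 containing 25 mM NaCl, hairpins from the library on a sequenced MiSeq flow cell were imaged for Cy3 fluorescence at 2.5 °C steps up to 60 °C, with Cy3 and quencher oligos annealed. After normalisation to pre-quench Cy3 and to control constructs, two-state fits with bootstrapping gave melting temperature and folding enthalpy. Four replicates were combined by inverse-variance weighting, and fitted temperatures were shifted up by 9.35 °C to match UV melts.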

[2] = folding enthalpy; higher = less favourable; fluorescence melt of hairpins on a sequencing array, two-state fit; conditions: sodium 0.088 M
How it was run: as §1

Row | Sequence | Tm [1] | folding enthalpy [2]
1 | GCTAACGAAAGTTTAGC ((((((....))).))) | 46.9 °C | -24.2 kcal/mol
2 | GATCACCTGAGTGATC ((((((....)))))) | 57 °C | -35.8 kcal/mol
3 | GATCAGATTCTGATC ((((((...)))))) | 48.5 °C | -29.7 kcal/mol
4 | GGTTTTGGAAACGAAACC (((((.(....).))))) | 47.5 °C | -43.9 kcal/mol
5 | GATCATCTGGATGATC ((((((....)))))) | 53 °C | -44.9 kcal/mol
6 | GCGGGCCTCCGC ((((....)))) | 64 °C | -22.5 kcal/mol
7 | GATCCTCGATAGGATC ((((((....)))))) | 50.2 °C | -29.4 kcal/mol
8 | GGGTGCGAAAGCAAGCCC ((((((....)))..))) | 53.8 °C | -23.1 kcal/mol
9 | GACCCCGAAAGGGAAGTC ((((((....)))..))) | 42.1 °C | -16.1 kcal/mol
10 | GCGTGCGACGC ((((...)))) | 61 °C | -13.9 kcal/mol
11 | GTGGTCGAAAGACATCAC ((((((....)))..))) | 34.2 °C | -14.3 kcal/mol
12 | GATCAAGGTTTGATC ((((((...)))))) | 42.4 °C | -28.5 kcal/mol
13 | GCAGCGACGAAAGTCTGC (((..(((....)))))) | 48.3 °C | -16.1 kcal/mol
14 | GCGATGAGTCGC ((((....)))) | 54.8 °C | -30.5 kcal/mol
15 | GATCGGTGGCCGATC ((((((...)))))) | 55.9 °C | -33.8 kcal/mol
16 | GCCACCGAAAGGTCGGGC ((((((....)))..))) | 48 °C | -25.6 kcal/mol
17 | GATCGAGCACTCGATC ((((((....)))))) | 57.6 °C | -42.9 kcal/mol
18 | GGAGTCGCGAAAGCGTCC (((..(((....)))))) | 34.1 °C | -12.3 kcal/mol
19 | GCCCATGGAAACATGGAC (.(((((....))))).) | 46.7 °C | -15.1 kcal/mol
20 | GAGCACGAAAGTGAACTC ((((((....)))..))) | 42.9 °C | -20.2 kcal/mol
21 | GTGTACGGAAACACACAC ((((..(....)..)))) | 31.9 °C | -12.6 kcal/mol
22 | GATCGGAGCCCCGATC ((((((....)))))) | 54.7 °C | -32.6 kcal/mol
23 | GTCGCAGGAAACTGTGAC (((.(((....))).))) | 53.9 °C | -42.4 kcal/mol
24 | GAGTCCGAAAGGATGCTC ((((((....)))..))) | 40.5 °C | -16.9 kcal/mol

Row | Sequence | Tm [1] | folding enthalpy [2]
25 | GGTGACGAAAGTCATACC ((((((....)))..))) | 40.7 °C | -13.6 kcal/mol
26 | GCCGAGCCGAAAGGCGGC (((..(((....)))))) | 68.7 °C | -12.7 kcal/mol
27 | GTCAGATCGAAAGATGAC (((..(((....)))))) | 38.1 °C | -22.2 kcal/mol
28 | GTGAGTGGAAACGCTCAC (((((.(....).))))) | 53.7 °C | -42.5 kcal/mol
29 | GGGACATCGAAAGATCCC (((..(((....)))))) | 36.1 °C | -18.5 kcal/mol
30 | GCGGATCCCCGC ((((....)))) | 56.4 °C | -23.3 kcal/mol
31 | GTACCGTCGAAAGACTAC (((..(((....)))))) | 25.7 °C | -8.88 kcal/mol
32 | GGTAGTGGAAACACTATC (.(((((....))))).) | 43.5 °C | -23.4 kcal/mol
33 | GACGCCGAAAGGCTGTC ((((((....))).))) | 56.9 °C | -18.4 kcal/mol
34 | GATCACGAAAGTGCTATC ((((((....)))..))) | 26.1 °C | -12.1 kcal/mol
35 | GATATGCCGAAAGGCATC (((..(((....)))))) | 38.5 °C | -7.19 kcal/mol
36 | GGGATTTCGAAAGAACCC (((..(((....)))))) | 30.3 °C | -22.6 kcal/mol
37 | GCCTCTCGAAAGAGCGGC (((.(((....))).))) | 53.4 °C | -37 kcal/mol
38 | GATCGCACTGGCGATC ((((((....)))))) | 68.2 °C | -34 kcal/mol
39 | GGTTGGCCGAAAGGCACC (((..(((....)))))) | 41.4 °C | -12.8 kcal/mol
40 | GCAGCAGCGAAAGCTTGC (((..(((....)))))) | 43.5 °C | -13.6 kcal/mol
41 | GCGTTGGCACGC ((((....)))) | 50 °C | -17.2 kcal/mol
42 | GATCATAATCATGATC ((((((....)))))) | 46.2 °C | -32.1 kcal/mol
43 | GCCTTCGAAAGAACGGGC ((((((....)))..))) | 41 °C | -23 kcal/mol
44 | GCGGCATCGAAAGATCGC (((..(((....)))))) | 45.6 °C | -22.7 kcal/mol
45 | GAGGGAGAAATCCCTC ((((((....)))))) | 53.8 °C | -36 kcal/mol
46 | GATATGGAAACATATC ((((((....)))))) | 46.1 °C | -29.7 kcal/mol
47 | GAACACGGAAACGTGCTC ((.((((....)))).)) | 43 °C | -18.6 kcal/mol
48 | GCCGGAGGAAACCCCGAC (.(((.(....).))).) | 30.2 °C | -6.74 kcal/mol

Row | Sequence | Tm [1] | folding enthalpy [2]
49 | GCATGCGGAAACACATGC (((((.(....).))))) | 49.7 °C | -42 kcal/mol
50 | GATTTCCGAAAGGAATC (((.(((....)))))) | 42.9 °C | -16.4 kcal/mol
51 | GATCCATTCTTGGATC ((((((....)))))) | 54 °C | -42.1 kcal/mol
52 | ACATGGAAACATGT (((((....))))) | 45 °C | -19.7 kcal/mol
53 | GTGTACTCGAAAGAGCAC (((..(((....)))))) | 43.5 °C | -21.8 kcal/mol
54 | GATCATCTTAATGATC ((((((....)))))) | 49 °C | -36.5 kcal/mol
55 | GTTATGGGAAACCATAAC (((((((....))))))) | 54 °C | -43.7 kcal/mol
56 | GTCGCGCCGAAAGGCGAC (((..(((....)))))) | 43 °C | -7.69 kcal/mol
57 | GAGAACGGAAACGTTCTC (((((((....))))))) | 64.7 °C | -41.8 kcal/mol
58 | GATCTTCTCAAAGATC ((((((....)))))) | 45.2 °C | -33.4 kcal/mol
59 | GTGAGCGGAAACGCTTAC ((.((((....)))).)) | 51.6 °C | -27.1 kcal/mol
60 | GGACTCGAAAGAGCTTCC ((((((....)))..))) | 35.3 °C | -18.9 kcal/mol
61 | GCAGGCGAAAGCCTCTGC ((((((....)))..))) | 46.7 °C | -12 kcal/mol
62 | GCTAGTGGAAACACTGGC ((.((((....)))).)) | 51.7 °C | -32.2 kcal/mol
63 | GATCGAAAGCTCGATC ((((((....)))))) | 48.7 °C | -29.6 kcal/mol
64 | GCGCTCGGAAACGAGCAC (.(((((....))))).) | 51.5 °C | -10.4 kcal/mol
65 | GAGGGGGGAAACCTCCTC ((((.((....)).)))) | 51.4 °C | -33.7 kcal/mol
66 | GCCCGCGGAAACGCGAGC ((.((((....)))).)) | 62.2 °C | -17.3 kcal/mol
67 | GCAGCGCGAAAGCCCAGC ((.(.((....)).).)) | 28.1 °C | -10.9 kcal/mol
68 | CGGTTCGGAAACGACCG (((.(((....)))))) | 50.6 °C | -35.6 kcal/mol
69 | GGAGGGGGAAACCCCTCC (((((((....))))))) | 69.3 °C | -32 kcal/mol
70 | GCGAAAACTCGC ((((....)))) | 41.7 °C | -13.1 kcal/mol
71 | GGAGCGGGAAACCGCCCC ((.((((....)))).)) | 56.7 °C | -16.3 kcal/mol
72 | GCGTAGTACGC ((((...)))) | 53.1 °C | -20.8 kcal/mol

Row | Sequence | Tm [1] | folding enthalpy [2]
73 | GCTTTGCCGAAAGGCAGC (((..(((....)))))) | 35.8 °C | -8.46 kcal/mol
74 | GATCTCAGCCGAGATC ((((((....)))))) | 52.6 °C | -39.6 kcal/mol
75 | GTATCTCGAAAGAGCTAC (((.(((....))).))) | 36 °C | -21.8 kcal/mol
76 | GATCTTAGGAAAGATC ((((((....)))))) | 38.6 °C | -26.5 kcal/mol
77 | GATCCAATTTGGATC ((((((...)))))) | 51.1 °C | -39.8 kcal/mol
78 | GCGTGTCCGAAAGGACGC (((..(((....)))))) | 50.1 °C | -9.9 kcal/mol
79 | GCGAACCTCGC ((((...)))) | 46 °C | -17.7 kcal/mol
80 | GATCCAGGAAACCGGATC (((((.(....).))))) | 45.7 °C | -33.3 kcal/mol
81 | GATGACGGAAACGTCGTC ((.((((....)))).)) | 52.8 °C | -43.3 kcal/mol
82 | GGTGACGAAAGTCGGACC ((((((....)))..))) | 42.1 °C | -15.8 kcal/mol
83 | GATCCGTCTACGGATC ((((((....)))))) | 63.7 °C | -45.5 kcal/mol
84 | GGAGTACGAAAGTAGTCC (((.(((....))).))) | 55.2 °C | -40.4 kcal/mol
85 | GAGAATGAAAATTCTC ((((((....)))))) | 46 °C | -31.8 kcal/mol
86 | GTCTGAGGAAACTTAGAC ((((.((....)).)))) | 39.9 °C | -30.7 kcal/mol
87 | GGCGGCCCGAAAGGGGCC (((..(((....)))))) | 53.1 °C | -7.67 kcal/mol
88 | TTGTTGAAAAACAA (((((....))))) | 30.7 °C | -11.4 kcal/mol
89 | GAGAACGGAAACGCTCTC ((((.((....)).)))) | 43.2 °C | -28.6 kcal/mol
90 | GAAGGGGGAAACTCCTTC (((((.(....).))))) | 45.6 °C | -25.6 kcal/mol
91 | GGCATAGGAAACTATACC ((.((((....)))).)) | 31.2 °C | -18.6 kcal/mol
92 | GCCCCCGAAAGGGTTGGC ((((((....)))..))) | 52.6 °C | -18 kcal/mol
93 | GTCCCCGAAAGGGTGGAC ((((((....)))..))) | 48.9 °C | -14.8 kcal/mol
